Measured values reported in ChEMBL document CHEMBL4396900, “Extending Cross Metathesis To Identify Selective HDAC Inhibitors: Synthesis, Biological Activities, and Modeling” (ACS Med Chem Lett, 2019).
Active and inactive are the calls of the source. The calls are words filed in the database; no cut-off is given here.

What was measured:
Histone deacetylase = assay type: cell-based, Homo sapiens
cells [1] = assay type: functional, cell-based; conditions: Homo sapiens, 72 h
cells [2] = assay type: functional, cell-based; conditions: Homo sapiens, 72 h; remark: listed apart in the source
cells [3] = assay type: functional, cell-based; conditions: Homo sapiens, 72 h; remark: listed apart in the source
A549 = assay: cells; assay type: functional, cell-based; conditions: Homo sapiens, A549, 72 h
[4] = biological target: NAD-dependent protein deacetylase sirtuin-2 (Homo sapiens, UniProt Q8IXJ6); assay: Inhibition of human recombinant sirtuin 2 using fluoro-lysine sirtuin 2 deacetylase substrate measured after 60 mins by fluorimetry assay
Histone deacetylase 1 [5] = biological target: T1, Histone deacetylase 1 (Homo sapiens, UniProt Q13547); assay: Inhibition of human recombinant HDAC1 using fluorogenic HDAC substrate measured after 15 mins by fluorimetry assay
Histone deacetylase 5 [6] = biological target: T2, Histone deacetylase 5 (Homo sapiens, UniProt Q9UQL6); assay: Inhibition of human recombinant HDAC5 using fluorogenic HDAC substrate class 2a measured after 30 mins by fluorimetry assay
Homo sapiens [7] = species on record: Homo sapiens; assay: Selectivity ratio of IC50 for human recombinant HDAC8 to IC50 for human recombinant HDAC6
Histone deacetylase 9 = Histone deacetylase 9 (Homo sapiens, UniProt Q9UKV0); assay: Inhibition of human recombinant HDAC9 using fluorogenic HDAC substrate class 2a measured after 30 mins by fluorimetry assay
Homo sapiens [8] = species on record: Homo sapiens; assay: Selectivity ratio of IC50 for human recombinant HDAC1 to IC50 for human recombinant HDAC6
[9] = biological target: T3, Protein deacetylase HDAC6 (Homo sapiens) (UniProt Q9UBN7); assay: Inhibition of HDAC6 in human A549 cells assessed as upregulation of E-cadherin mRNA expression at 20 uM after 24 hrs by RT-Sybr green PCR analysis; assay type: cell-based
T3 sequence (whole entry): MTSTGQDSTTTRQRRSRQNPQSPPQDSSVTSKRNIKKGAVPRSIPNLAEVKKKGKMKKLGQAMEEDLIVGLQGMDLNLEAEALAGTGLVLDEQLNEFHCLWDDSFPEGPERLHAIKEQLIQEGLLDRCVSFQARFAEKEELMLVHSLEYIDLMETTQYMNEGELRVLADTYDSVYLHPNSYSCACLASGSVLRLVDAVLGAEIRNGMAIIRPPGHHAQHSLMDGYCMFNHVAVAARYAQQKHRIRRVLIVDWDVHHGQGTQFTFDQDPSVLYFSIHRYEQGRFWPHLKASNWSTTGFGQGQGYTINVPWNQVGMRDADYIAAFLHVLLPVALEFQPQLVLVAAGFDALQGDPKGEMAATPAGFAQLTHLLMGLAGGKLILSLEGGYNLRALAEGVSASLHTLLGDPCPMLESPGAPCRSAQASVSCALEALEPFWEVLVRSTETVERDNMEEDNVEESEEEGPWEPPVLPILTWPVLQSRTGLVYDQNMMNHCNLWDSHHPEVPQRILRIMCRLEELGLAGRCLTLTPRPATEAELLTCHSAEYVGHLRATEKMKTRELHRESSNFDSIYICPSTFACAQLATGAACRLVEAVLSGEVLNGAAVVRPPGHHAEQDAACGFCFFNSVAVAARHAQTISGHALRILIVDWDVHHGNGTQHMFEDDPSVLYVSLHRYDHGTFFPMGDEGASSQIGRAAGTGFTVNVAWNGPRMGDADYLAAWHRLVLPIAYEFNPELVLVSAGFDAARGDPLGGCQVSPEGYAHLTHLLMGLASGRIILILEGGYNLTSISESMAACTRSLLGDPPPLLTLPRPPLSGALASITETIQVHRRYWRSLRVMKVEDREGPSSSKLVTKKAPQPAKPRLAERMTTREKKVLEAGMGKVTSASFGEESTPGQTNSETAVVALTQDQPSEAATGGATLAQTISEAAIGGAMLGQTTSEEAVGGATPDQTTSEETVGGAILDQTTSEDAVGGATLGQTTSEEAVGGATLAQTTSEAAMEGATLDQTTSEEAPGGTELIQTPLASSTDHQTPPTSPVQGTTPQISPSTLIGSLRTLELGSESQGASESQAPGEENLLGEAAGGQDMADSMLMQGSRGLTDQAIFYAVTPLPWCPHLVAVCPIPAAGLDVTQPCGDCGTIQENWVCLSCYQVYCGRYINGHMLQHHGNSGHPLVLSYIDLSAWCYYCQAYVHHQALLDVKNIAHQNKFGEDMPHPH
Procedure, shortened: (§1)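 Meso 163 and A549 cells treated for 24 h; E-cadherin, Sema-3F and p21 mRNA quantified by real-time PCR; means ± S.E.M. of four independent experiments.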

Homo sapiens [10] = species on record: Homo sapiens; assay: Selectivity ratio of IC50 for human recombinant HDAC11 to IC50 for human recombinant HDAC6
[11] = biological target: T3, Protein deacetylase HDAC6 (Homo sapiens); assay: Inhibition of HDAC6 in human A549 cells assessed as upregulation of semaphorin 3F mRNA expression at 20 uM after 24 hrs by RT-Sybr green PCR analysis; assay type: cell-based
Procedure, shortened: as §1

Histone deacetylase 11 = Histone deacetylase 11 (Homo sapiens, UniProt Q96DB2); assay: Inhibition of human recombinant HDAC11 using fluorogenic HDAC substrate class 2a measured after 30 mins by fluorimetry assay
Histone deacetylase 4 [12] = biological target: T4, Histone deacetylase 4 (Homo sapiens, UniProt P56524); assay: Inhibition of human recombinant HDAC4 at 10 uM using fluorogenic HDAC substrate class 2a measured after 30 mins by fluorimetry assay relative to control
Histone deacetylase 1 [13] = biological target: T1, Histone deacetylase 1; assay: Inhibition of human recombinant HDAC1 at 10 uM using fluorogenic HDAC substrate measured after 15 mins by fluorimetry assay relative to control
Histone deacetylase 3 [14] = biological target: T5, Histone deacetylase 3 (Homo sapiens, UniProt O15379)
[15] = biological target: T3, Protein deacetylase HDAC6 (Homo sapiens); assay: Inhibition of HDAC6 in human Meso163 cells assessed as increase in alpha tubulin acetylation at 20 uM measured after 6 to 20 hrs by Western blot analysis; assay type: cell-based
Procedure, shortened: (§2)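 Meso 163 mesothelioma and A549 lung adenocarcinoma cells exposed to agent for 6 or 20 h; histone H3 and alpha-tubulin acetylation analysed by western blot with molecular-weight markers.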

[16] = biological target: T3, Protein deacetylase HDAC6 (Homo sapiens); assay: Inhibition of HDAC6 in human Meso163 cells assessed as upregulation of semaphorin 3F mRNA expression at 20 uM after 24 hrs by RT-Sybr green PCR analysis; assay type: cell-based
Procedure, shortened: as §1

[17] = biological target: NAD-dependent protein deacetylase sirtuin-3, mitochondrial (Homo sapiens) (UniProt Q9NTG7); assay: Inhibition of human recombinant sirtuin 3 at 10 uM using fluoro-lysine sirtuin 2 deacetylase substrate measured after 45 mins by fluorimetry assay relative to control
Histone deacetylase 4 [18] = biological target: T4, Histone deacetylase 4; assay: Inhibition of human recombinant HDAC4 using fluorogenic HDAC substrate class 2a measured after 30 mins by fluorimetry assay
Histone deacetylase 5 [19] = biological target: T2, Histone deacetylase 5; assay: Inhibition of human recombinant HDAC5 at 10 uM using fluorogenic HDAC substrate class 2a measured after 30 mins by fluorimetry assay relative to control
Histone deacetylase 3 [20] = biological target: T5, Histone deacetylase 3; assay: Inhibition of human recombinant HDAC3 at 10 uM using fluorogenic HDAC substrate measured after 10 mins by fluorimetry assay relative to control
Homo sapiens [21] = species on record: Homo sapiens; assay: Selectivity ratio of IC50 for human recombinant HDAC2 to IC50 for human recombinant HDAC6
[22] = biological target: Polyamine deacetylase HDAC10 (Homo sapiens) (UniProt Q969S8); assay: Inhibition of human recombinant HDAC10 at 10 uM using fluorogenic HDAC substrate measured after 45 mins by fluorimetry assay relative to control
[23] = biological target: T3, Protein deacetylase HDAC6 (Homo sapiens); assay: Inhibition of human recombinant HDAC6 at 10 uM using fluorogenic HDAC substrate measured after 30 mins by fluorimetry assay relative to control
[24] = biological target: Protein deacetylase HDAC6 (Homo sapiens, UniProt Q9UBN7); assay: Inhibition of human recombinant HDAC6 using fluorogenic HDAC substrate measured after 30 mins by fluorimetry assay
Homo sapiens [25] = species on record: Homo sapiens; assay: Selectivity ratio of IC50 for human recombinant HDAC10 to IC50 for human recombinant HDAC6
Histone deacetylase 2 [26] = biological target: T6, Histone deacetylase 2 (Homo sapiens, UniProt Q92769); assay: Inhibition of human recombinant HDAC2 using fluorogenic HDAC substrate measured after 15 mins by fluorimetry assay
[27] = biological target: T3, Protein deacetylase HDAC6 (Homo sapiens); assay: Inhibition of HDAC6 in human Meso163 cells assessed as upregulation of p21 mRNA expression at 20 uM after 24 hrs by RT-Sybr green PCR analysis; assay type: cell-based
Procedure, shortened: as §1

Histone deacetylase 8 = Histone deacetylase 8 (Homo sapiens, UniProt Q9BY41); assay: Inhibition of human recombinant HDAC8 using fluorogenic HDAC substrate measured after 60 mins by fluorimetry assay
[28] = biological target: NAD-dependent protein deacetylase sirtuin-1 (Homo sapiens) (UniProt Q96EB6); assay: Inhibition of human recombinant sirtuin 1 at 10 uM using fluorogenic HDAC substrate measured after 20 mins by fluorimetry assay relative to control
[29] = biological target: Histone deacetylase 11 (Homo sapiens) (UniProt Q96DB2); assay: Inhibition of human recombinant HDAC11 at 10 uM using fluorogenic HDAC substrate class 2a measured after 30 mins by fluorimetry assay relative to control
[30] = biological target: Histone deacetylase 8 (Homo sapiens) (UniProt Q9BY41); assay: Inhibition of human recombinant HDAC8 at 10 uM using fluorogenic HDAC substrate measured after 60 mins by fluorimetry assay relative to control
Homo sapiens [31] = species on record: Homo sapiens; assay: Selectivity ratio of IC50 for human recombinant HDAC3 to IC50 for human recombinant HDAC6
[32] = biological target: T3, Protein deacetylase HDAC6 (Homo sapiens); assay: Inhibition of HDAC6 in human A549 cells assessed as increase in histone H3 acetylation at 20 uM measured after 6 to 20 hrs by Western blot analysis; assay type: cell-based
Procedure, shortened: as §2

[33] = biological target: Polyamine deacetylase HDAC10 (Homo sapiens, UniProt Q969S8); assay: Inhibition of human recombinant HDAC10 using fluorogenic HDAC substrate measured after 45 mins by fluorimetry assay
[34] = biological target: T3, Protein deacetylase HDAC6 (Homo sapiens); assay: Inhibition of HDAC6 in human Meso163 cells assessed as increase in histone H3 acetylation at 20 uM measured after 6 to 20 hrs by Western blot analysis; assay type: cell-based
Procedure, shortened: as §2

Histone deacetylase 7 = Histone deacetylase 7 (Homo sapiens, UniProt Q8WUI4); assay: Inhibition of human recombinant HDAC7 using fluorogenic HDAC substrate class 2a measured after 45 mins by fluorimetry assay
[35] = biological target: T3, Protein deacetylase HDAC6 (Homo sapiens); assay: Inhibition of HDAC6 in human A549 cells assessed as increase in alpha tubulin acetylation at 20 uM measured after 6 to 20 hrs by Western blot analysis; assay type: cell-based
Procedure, shortened: as §2

[36] = biological target: T3, Protein deacetylase HDAC6 (Homo sapiens); assay: Inhibition of HDAC6 in human Meso163 cells assessed as upregulation of E-cadherin mRNA expression at 20 uM after 24 hrs by RT-Sybr green PCR analysis; assay type: cell-based
Procedure, shortened: as §1

[37] = biological target: T3, Protein deacetylase HDAC6 (Homo sapiens); assay: Inhibition of HDAC6 in human A549 cells assessed as upregulation of p21 mRNA expression at 20 uM after 24 hrs by RT-Sybr green PCR analysis; assay type: cell-based
Procedure, shortened: as §1

Histone deacetylase 2 [38] = biological target: T6, Histone deacetylase 2; assay: Inhibition of human recombinant HDAC2 at 10 uM using fluorogenic HDAC substrate measured after 15 mins by fluorimetry assay relative to control

T4 sequence (P56524 whole entry): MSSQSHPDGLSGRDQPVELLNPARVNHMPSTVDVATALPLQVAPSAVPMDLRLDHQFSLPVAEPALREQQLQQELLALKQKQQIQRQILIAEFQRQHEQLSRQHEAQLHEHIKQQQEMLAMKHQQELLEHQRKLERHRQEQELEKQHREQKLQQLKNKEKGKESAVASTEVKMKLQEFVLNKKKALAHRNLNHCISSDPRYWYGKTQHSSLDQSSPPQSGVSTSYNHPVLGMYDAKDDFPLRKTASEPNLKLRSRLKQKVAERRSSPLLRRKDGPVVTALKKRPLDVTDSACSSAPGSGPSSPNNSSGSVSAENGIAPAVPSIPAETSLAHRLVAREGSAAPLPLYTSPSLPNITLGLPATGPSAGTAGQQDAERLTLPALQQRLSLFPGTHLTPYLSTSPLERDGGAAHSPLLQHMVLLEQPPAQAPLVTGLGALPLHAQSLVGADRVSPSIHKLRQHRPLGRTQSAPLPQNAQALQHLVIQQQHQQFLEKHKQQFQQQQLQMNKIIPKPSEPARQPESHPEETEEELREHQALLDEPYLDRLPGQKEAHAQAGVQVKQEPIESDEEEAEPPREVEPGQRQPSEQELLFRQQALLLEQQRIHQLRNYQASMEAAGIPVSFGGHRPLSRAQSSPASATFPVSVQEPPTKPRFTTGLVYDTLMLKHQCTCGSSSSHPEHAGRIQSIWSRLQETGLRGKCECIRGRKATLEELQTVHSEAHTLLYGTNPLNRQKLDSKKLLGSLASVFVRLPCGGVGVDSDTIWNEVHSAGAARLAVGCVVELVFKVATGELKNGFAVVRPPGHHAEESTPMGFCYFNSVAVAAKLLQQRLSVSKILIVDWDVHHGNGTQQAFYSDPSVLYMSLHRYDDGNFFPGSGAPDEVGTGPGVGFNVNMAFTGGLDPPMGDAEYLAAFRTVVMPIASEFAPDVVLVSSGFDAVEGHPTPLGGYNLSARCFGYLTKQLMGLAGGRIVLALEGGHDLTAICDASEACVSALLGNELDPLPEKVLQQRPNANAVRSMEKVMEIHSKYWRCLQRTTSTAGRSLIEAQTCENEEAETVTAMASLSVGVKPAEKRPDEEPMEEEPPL
T6 sequence (Q92769 whole entry): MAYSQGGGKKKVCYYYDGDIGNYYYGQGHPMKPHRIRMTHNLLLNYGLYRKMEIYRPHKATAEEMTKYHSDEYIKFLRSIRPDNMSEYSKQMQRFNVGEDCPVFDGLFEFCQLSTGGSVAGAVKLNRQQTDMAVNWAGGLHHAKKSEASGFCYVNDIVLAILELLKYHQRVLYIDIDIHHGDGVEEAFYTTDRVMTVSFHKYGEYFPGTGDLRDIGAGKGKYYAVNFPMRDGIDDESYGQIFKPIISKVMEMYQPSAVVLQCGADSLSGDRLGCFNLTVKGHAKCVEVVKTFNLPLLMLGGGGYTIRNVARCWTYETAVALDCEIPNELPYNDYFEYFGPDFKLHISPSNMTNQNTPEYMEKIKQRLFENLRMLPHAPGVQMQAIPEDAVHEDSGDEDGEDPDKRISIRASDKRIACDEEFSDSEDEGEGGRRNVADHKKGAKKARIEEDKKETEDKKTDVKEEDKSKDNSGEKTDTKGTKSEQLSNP
T1 sequence (Q13547 whole entry): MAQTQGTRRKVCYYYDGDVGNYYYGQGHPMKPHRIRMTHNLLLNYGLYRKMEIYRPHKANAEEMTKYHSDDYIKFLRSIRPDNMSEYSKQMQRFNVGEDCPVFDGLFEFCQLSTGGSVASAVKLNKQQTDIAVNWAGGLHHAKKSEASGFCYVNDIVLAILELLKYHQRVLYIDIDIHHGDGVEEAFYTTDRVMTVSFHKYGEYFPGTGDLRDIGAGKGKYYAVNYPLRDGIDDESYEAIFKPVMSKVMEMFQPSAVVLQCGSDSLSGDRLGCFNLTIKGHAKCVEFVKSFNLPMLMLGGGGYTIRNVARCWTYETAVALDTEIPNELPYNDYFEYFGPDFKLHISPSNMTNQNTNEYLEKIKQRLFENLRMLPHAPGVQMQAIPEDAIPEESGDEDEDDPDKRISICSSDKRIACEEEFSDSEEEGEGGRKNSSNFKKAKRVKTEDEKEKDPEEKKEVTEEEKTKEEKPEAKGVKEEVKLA
T5 sequence (O15379 whole entry): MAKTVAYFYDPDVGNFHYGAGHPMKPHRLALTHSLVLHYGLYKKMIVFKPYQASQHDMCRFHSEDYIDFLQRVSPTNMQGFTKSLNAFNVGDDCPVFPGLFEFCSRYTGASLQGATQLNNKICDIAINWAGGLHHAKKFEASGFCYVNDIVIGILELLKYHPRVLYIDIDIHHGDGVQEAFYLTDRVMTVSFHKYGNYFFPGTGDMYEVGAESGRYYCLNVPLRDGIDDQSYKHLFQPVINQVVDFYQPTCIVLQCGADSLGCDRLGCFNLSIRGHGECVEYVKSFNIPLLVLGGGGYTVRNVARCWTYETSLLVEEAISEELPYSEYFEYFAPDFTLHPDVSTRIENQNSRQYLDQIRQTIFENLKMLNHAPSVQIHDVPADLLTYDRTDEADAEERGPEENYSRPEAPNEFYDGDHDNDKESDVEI
T2 sequence (Q9UQL6 whole entry): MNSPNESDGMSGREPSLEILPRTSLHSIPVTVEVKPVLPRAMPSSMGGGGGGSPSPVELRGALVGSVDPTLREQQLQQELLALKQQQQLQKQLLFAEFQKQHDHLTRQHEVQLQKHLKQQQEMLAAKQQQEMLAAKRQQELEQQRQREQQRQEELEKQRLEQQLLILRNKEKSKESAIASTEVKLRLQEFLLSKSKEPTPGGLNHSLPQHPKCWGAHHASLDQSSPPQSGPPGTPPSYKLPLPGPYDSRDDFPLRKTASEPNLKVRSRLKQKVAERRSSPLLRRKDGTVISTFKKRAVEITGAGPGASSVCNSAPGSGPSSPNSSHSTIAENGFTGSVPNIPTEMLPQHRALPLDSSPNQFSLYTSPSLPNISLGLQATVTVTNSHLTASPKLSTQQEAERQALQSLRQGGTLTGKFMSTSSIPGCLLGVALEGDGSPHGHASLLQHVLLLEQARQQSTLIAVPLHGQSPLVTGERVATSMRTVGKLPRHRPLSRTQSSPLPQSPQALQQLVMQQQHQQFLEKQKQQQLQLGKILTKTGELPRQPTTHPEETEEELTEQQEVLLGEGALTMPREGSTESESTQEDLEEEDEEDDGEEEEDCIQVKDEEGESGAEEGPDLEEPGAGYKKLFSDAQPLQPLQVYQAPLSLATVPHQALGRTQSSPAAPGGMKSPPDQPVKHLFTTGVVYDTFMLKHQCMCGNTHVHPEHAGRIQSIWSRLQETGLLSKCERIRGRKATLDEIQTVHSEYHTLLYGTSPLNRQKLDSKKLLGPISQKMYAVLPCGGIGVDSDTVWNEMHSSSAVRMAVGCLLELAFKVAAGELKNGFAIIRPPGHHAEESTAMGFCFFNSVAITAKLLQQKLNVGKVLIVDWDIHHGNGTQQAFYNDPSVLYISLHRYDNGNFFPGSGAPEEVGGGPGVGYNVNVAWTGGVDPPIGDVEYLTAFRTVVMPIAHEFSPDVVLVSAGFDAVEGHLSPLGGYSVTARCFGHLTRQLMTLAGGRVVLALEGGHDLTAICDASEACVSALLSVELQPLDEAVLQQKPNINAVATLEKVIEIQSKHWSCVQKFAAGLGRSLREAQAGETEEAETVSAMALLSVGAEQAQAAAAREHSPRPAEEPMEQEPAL
Chain of NAD-dependent protein deacetylase sirtuin-1 (Homo sapiens) (Q96EB6 whole entry): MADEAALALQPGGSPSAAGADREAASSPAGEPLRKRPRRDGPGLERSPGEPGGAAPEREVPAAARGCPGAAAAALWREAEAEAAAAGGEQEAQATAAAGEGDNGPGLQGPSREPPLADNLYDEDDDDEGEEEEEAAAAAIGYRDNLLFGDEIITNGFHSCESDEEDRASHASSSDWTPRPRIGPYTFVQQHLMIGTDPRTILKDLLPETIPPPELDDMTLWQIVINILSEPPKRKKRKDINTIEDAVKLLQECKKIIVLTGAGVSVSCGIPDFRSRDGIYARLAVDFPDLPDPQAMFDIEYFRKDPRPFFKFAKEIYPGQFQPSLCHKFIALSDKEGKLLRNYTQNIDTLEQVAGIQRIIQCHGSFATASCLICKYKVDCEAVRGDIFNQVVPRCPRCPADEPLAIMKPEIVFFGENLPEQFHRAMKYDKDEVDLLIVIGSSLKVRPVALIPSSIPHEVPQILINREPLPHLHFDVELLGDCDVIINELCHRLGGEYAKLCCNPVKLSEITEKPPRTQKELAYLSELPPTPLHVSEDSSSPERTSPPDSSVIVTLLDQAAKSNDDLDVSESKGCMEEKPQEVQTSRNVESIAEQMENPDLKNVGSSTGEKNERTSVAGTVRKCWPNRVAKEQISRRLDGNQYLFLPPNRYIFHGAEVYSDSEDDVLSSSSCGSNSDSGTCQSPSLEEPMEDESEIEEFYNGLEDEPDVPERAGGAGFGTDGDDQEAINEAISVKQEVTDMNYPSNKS
Chain of Polyamine deacetylase HDAC10 (Q969S8 whole entry): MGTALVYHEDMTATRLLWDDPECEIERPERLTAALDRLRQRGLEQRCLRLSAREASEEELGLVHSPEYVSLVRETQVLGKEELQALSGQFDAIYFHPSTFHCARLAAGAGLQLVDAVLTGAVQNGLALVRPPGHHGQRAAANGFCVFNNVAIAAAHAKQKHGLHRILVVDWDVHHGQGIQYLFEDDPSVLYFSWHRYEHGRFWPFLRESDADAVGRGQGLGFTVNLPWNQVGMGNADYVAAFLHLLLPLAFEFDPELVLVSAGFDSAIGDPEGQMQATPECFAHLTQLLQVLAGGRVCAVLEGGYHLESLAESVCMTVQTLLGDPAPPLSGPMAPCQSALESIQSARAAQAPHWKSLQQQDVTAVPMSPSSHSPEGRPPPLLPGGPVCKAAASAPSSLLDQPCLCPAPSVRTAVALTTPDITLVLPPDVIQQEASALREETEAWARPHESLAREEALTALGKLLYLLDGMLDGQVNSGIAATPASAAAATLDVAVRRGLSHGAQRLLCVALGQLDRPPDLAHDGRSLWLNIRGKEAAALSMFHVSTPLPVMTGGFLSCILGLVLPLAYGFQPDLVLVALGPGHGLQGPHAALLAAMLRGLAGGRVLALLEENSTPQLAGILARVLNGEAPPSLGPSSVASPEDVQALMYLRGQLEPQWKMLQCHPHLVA
Chain of Polyamine deacetylase HDAC10 (Homo sapiens) (Q969S8 whole entry): as above

SMILES: COC(=O)c1ccc2ccccc2c1OCCCCCCCC(=O)Nc1ccccc1N
- EC50 (Histone deacetylase): 8.14 µM

SMILES: CC(=O)Nc1ccc(C(=O)Nc2ccccc2N)cc1 [TACEDINALINE]
- IC50 (cells [1]): 3.9 µM
- IC50 (cells [2]): 7.83 µM
- IC50 (cells [3]): 15.8 µM
- IC50 (A549): 16 µM

SMILES: Cc1ccc(C(=O)Nc2ccc(S(=O)(=O)O)c3cc(S(=O)(=O)O)cc(S(=O)(=O)O)c23)cc1NC(=O)c1cccc(NC(=O)Nc2cccc(C(=O)Nc3cc(C(=O)Nc4ccc(S(=O)(=O)O)c5cc(S(=O)(=O)O)cc(S(=O)(=O)O)c45)ccc3C)c2)c1 [SURAMIN]
- IC50 [4]: 17 µM

SMILES: COC(=O)c1ccc2ccccc2c1OCCCCCCCC(=O)NO
- IC50 (Histone deacetylase 1 [5]): 3.5 µM
- IC50 (Histone deacetylase 5 [6]): Not Active
- Ratio IC50 (Homo sapiens [7]): 17 to 37
- IC50 (Histone deacetylase 9): Not Active
- Ratio IC50 (Homo sapiens [8]): 17 to 37
- IC50 (cells [1]): 15.7 µM
- Activity [9]: Active
- Ratio IC50 (Homo sapiens [10]): 17 to 37
- Activity [11]: Active
- IC50 (Histone deacetylase 11): 6.6 µM
- inhibition (Histone deacetylase 4 [12]): -4.8%
- inhibition (Histone deacetylase 1 [13]): 84.7%
- IC50 (Histone deacetylase 3 [14]): 1 µM
- Activity [15]: Active
- Activity [16]: Active
- inhibition [17]: -8.2%
- IC50 (Histone deacetylase 4 [18]): Not Active
- inhibition (Histone deacetylase 5 [19]): 2.8%
- inhibition (Histone deacetylase 3 [20]): 87.9%
- Ratio IC50 (Homo sapiens [21]): 17 to 37
- IC50 (cells [2]): 15.6 µM
- inhibition [22]: 82.3%
- inhibition [23]: 104%
- IC50 [24]: 0.095 µM
- IC50 (cells [3]): 15.9 µM
- Ratio IC50 (Homo sapiens [25]): 17 to 37
- IC50 (Histone deacetylase 2 [26]): 3.4 µM
- Activity [27]: Active
- EC50 (Histone deacetylase): 7.84 µM
- IC50 (Histone deacetylase 8): 1.6 µM
- IC50 (A549): 62.4 µM
- inhibition [28]: -2.6%
- inhibition [29]: 57.2%
- inhibition [30]: 93.1%
- Ratio IC50 (Homo sapiens [31]): 10
- Activity [32]: Active
- IC50 [33]: 1.6 µM
- Activity [34]: Active
- IC50 (Histone deacetylase 7): Not Active
- Activity [35]: Active
- Activity [36]: Active
- Activity [37]: Active
- inhibition (Histone deacetylase 2 [38]): 67.1%
